Screening data (PubChem)
CHOP inhibitor: CHOP inhibition in unfolded protein response. CHO-K1 CHOP-promoter luciferase, tunicamycin-induced, 15-18 h. inhibition, % at 10 µM. actives 3.8% (n = 220,000). AID 2732;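 active = compounds that reduced the stress-induced luciferase reporter signal by more than about 70% of percent inhibition, limit read from the data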
697 NFkB inh: inhibitors of the PMA/ionomycin-induced NF-kB reporter in 697 B cells; 697 B-cell NF-kB luciferase reporter, 16 h; inhibition, % at 4 µM; actives 0.33% (n = 330,000); in the data active = inhibition above about 35%
XBP1 UPR activ: adaptive UPR (XBP1) activation | CHO-XBP1 luciferase reporter, IRE1-XBP1 UPR activation, luminescence; percent of tunicamycin response, DMSO as zero | activation, % at 20 µM | actives 0.33% (n = 330,000);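 active = versus positive control, 20 µM dose yields 30% or more activation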
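assay system = CHO-XBP1 luciferase reporter cells | amount = 1000 cells/well | buffer or medium = F12 plus 10% FBS | compound dosing = single point, 20 µM final compound, 1% DMSO | incubation = 16-18 h cell attachment at 37 °C, then 6 h compound exposure | detection = Steady-Glo luminescence read | controls = tunicamycin 10 µg/mL and vehicle-only wells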
CHOP UPR activ: activators of apoptotic arm of unfolded protein response (CHOP); CHO-CHOP luciferase reporter, UPR activation, luminescence; percent of tunicamycin response over DMSO baseline; activation, % at 10 µM; actives 0.34% (n = 330,000);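 active = at 10 µM dose, activation of 40% or more, normalized to positive control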
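Test system: CHO CHOP reporter cells. Input: 500 CHO-CHOP cells per well. Medium: F12 with 10% FBS. Technique: luciferase luminescence. Measure: percent activation relative to tunicamycin control. Dosing: 10 µM compound, 0.5% DMSO. Timing: 16-18 h cell attachment, then 6 h compound exposure, 37 °C.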
Jurkat NFkB inh: inhibitors of the PMA/ionomycin-induced NF-kB reporter in Jurkat cells | PMA/ionomycin-induced NF-kB luciferase reporter, luminescence | inhibition, % at 4 µM | actives 0.53% (n = 330,000); in the data active = inhibition above about 50%
UPR XBP1 confirm: confirmation of adaptive unfolded protein response (XBP1) activators | shares compounds with XBP1 UPR activ | CHO-XBP1 IRE1-XBP1 luciferase reporter, luminescence | activation, % at 20 µM | actives 63% (n = 1,000) | AID 485299;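 active = reporter signal at least 30% of the positive control's activation in two or more of four replicate wells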
A number is an active result; . = inactive; / = no result given. Only a selection was taken, and hits are over-represented in it overall.

SMILES | CHOP inhibitor | 697 NFkB inh | XBP1 UPR activ | CHOP UPR activ | Jurkat NFkB inh | UPR XBP1 confirm
COc1cc(NC(=O)CCc2c(C)nc3nc(C)nn3c2C)cc(OC)c1 | . | . | . | . | . | /
Cn1c(=O)c(=O)n(C)c2cc(S(=O)(=O)N3CCCC3C(=O)NCc3cccs3)ccc21 (centres undefined) | . | . | . | . | . | /
CC(=O)Nc1sc(C)c(C)c1C(=O)OCC(=O)Nc1cccc(C)c1 | / | . | 37 | . | . | .
COc1cc(CNCCO)cc(Cl)c1OCc1ccc(Cl)cc1Cl | 95 | . | 63 | . | . | 134
CCCNC(=O)/C(C#N)=C1\N=C(NC(=O)c2cccs2)c2ccccc21 | / | . | 45 | . | . | 66
O=C(NC(=S)N1CCCCC1)C12CC3CC(CC(C3)C1)C2 | . | . | . | . | . | /
Cc1cc(C)c2cccc(N)c2n1 | . | . | . | . | . | /
Cc1nc(N2CCN(C(=O)c3cnccn3)CC2)c2c3c(sc2n1)CC(C(C)(C)C)CC3 (centres undefined) | / | . | 34 | . | . | .
COc1ccc(OC(=O)C(C)N2C(=O)c3ccccc3C2=O)cc1 (centres undefined) | / | . | . | . | . | /
CCOc1cc(/C=C(\C#N)c2[nH]nc(N)c2C#N)ccc1O | . | . | 32 | . | . | 51
COc1cc(OC)c2c(-c3cccc(-c4ccc(CO)cc4)c3)cc(=O)oc2c1 | / | . | 34 | . | / | 30
COc1ccc(N(CC(=O)NCCSCc2ccccc2Cl)S(C)(=O)=O)cc1Cl | / | . | . | . | . | /
CC(=O)Nc1ccc(NC(=O)CSc2ccccn2)cc1 | . | . | . | . | . | /
COC(=O)c1ccc2c(=O)n(CC3CCCO3)c(SCC(=O)Nc3ccccc3Cl)nc2c1 (centres undefined) | . | . | 35 | . | . | .
O=c1cc(CN2CCN(c3ccc(F)cc3)CC2)c2cc3c(cc2o1)CCCC3 | . | . | 100 | . | . | 96
COc1ccc(Nc2nc(N)c([N+](=O)[O-])c(NC3CCCCC3)n2)cc1 | / | . | 53 | . | . | 35
COc1cccc(NC(=O)CSc2nc3c([nH]c4ccccc43)c(=O)n2C)c1 | . | . | 35 | . | . | .
CC(=O)Oc1ccc(-c2ccc(C(=O)OCC(=O)N(C)CC(=O)Nc3ccccc3Cl)cc2)cc1 | / | . | 123 | . | . | 137
c1ccc(C2NCCn3cccc32)cc1 (centres undefined) | . | . | 49 | . | . | .
N=c1c(S(=O)(=O)c2ccccc2)cc2c(=O)n3ccccc3nc2n1C1CCCC1 | / | . | 30 | . | . | .
C=CCn1c(SCc2ccc(F)cc2)nnc1-c1sc2nc(C)cc(C)c2c1N | . | . | . | . | . | /
COc1ccc(CNS(=O)(=O)CCNC(=O)c2cccc(OC)c2)cc1 | / | . | . | . | . | /
COc1ccc(OC)c(N(CC(=O)NCCSC2CCCCC2)S(=O)(=O)c2ccccc2)c1 | / | . | . | . | . | /
CCC(C)Nc1nc(N)c([N+](=O)[O-])c(NC2CCCCC2)n1 (centres undefined) | / | . | 35 | . | . | 31
CC(=O)NC(N(C#N)c1nc(Cl)nc(N(C)C)n1)C(Cl)(Cl)Cl (centres undefined) | . | . | . | . | . | /
SMILES | CHOP inhibitor | 697 NFkB inh | XBP1 UPR activ | CHOP UPR activ | Jurkat NFkB inh | UPR XBP1 confirm
O=C(CN(Cc1ccccc1Cl)S(=O)(=O)c1ccc(Cl)cc1)N/N=C/c1ccc(C(=O)O)cc1 | / | . | . | . | . | /
CCCCOC(=O)NS(=O)(=O)c1sc(CC(C)C)cc1-c1ccc(Cn2c(CC)nc3c(C)cc(C)nc32)cc1 | . | . | . | . | . | /
Cc1cc(N2CCN(c3nc(-c4ccc([N+](=O)[O-])cc4)cs3)CC2)c2ccccc2n1 | 82 | . | 68 | . | . | 39
CC(C)N(C(=O)[C@H]1C[C@H](CC(=O)NCc2cccc(C(F)(F)F)c2)C(=O)N2CCc3c([nH]c4ccc(Cl)cc34)[C@]12C)C(C)C | / | . | 55 | . | / | 70
Cc1ccccc1OCc1nc2ccccc2c(=O)n1/N=C/c1cn[nH]c1-c1ccc(Br)cc1 | . | . | . | . | . | /
COc1ccccc1CNCC(O)Cn1c2ccccc2c2ccccc21 (centres undefined) | . | . | 30 | . | . | .
